Assay results as given in ChEMBL document CHEMBL1817547, “Design, synthesis, and biological evaluation of curcumin analogues as multifunctional agents for the treatment of Alzheimer's disease” (Bioorg Med Chem, 2011).
Calls of active or inactive are those of the source. No cut-off for these calls is given here.

Tests used:
[1] = Antioxidant activity assessed as trolox equivalent of APPH-induced radical scavenging activity at 0.625 to 2.5 uM by ORAC fluorescence assay; assay type: functional
How it was run: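 AAPH (40 mM) peroxyl-radical decay of fluorescein (140 nM working solution) in 75 mM potassium phosphate pH 7.4; compounds from DMSO stocks tested at final 2.5, 1.25 and 0.625 µM. Each mixture in four replicates, at least four independent runs. Curves normalized to blank, net AUC computed, values expressed as Trolox equivalents from a Trolox standard curve.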

[2] = Inhibition of self-mediated amyloid beta (1 to 42) aggregation at 50 uM after 48 hrs by thioflavin T fluorescence assay relative to control
How it was run: (§1)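 Aβ1–42 (final 20 µM) incubated in 10 mM phosphate pH 7.4 at 37 °C for 48 h with or without compound (2, 5, 10, 20, 50 µM). Samples diluted into 50 mM glycine–NaOH pH 8.5 with 5 µM ThT, read at ex 450/em 485 nm. Inhibition % = (1 − IFi/IFc) × 100; mean ± SD from at least two independent measurements.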

[3] = Inhibition of self-mediated amyloid beta (1 to 42) aggregation after 48 hrs by thioflavin T fluorescence assay; how it was run: as §1
SH-SY5Y [4] = assay: Cytotoxicity against human SH-SY5Y cells assessed as cell viability at 2.5 uM; assay type: cell-based
How it was run: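 SH-SY5Y cells seeded at 3 × 10^4 per well, 24 h later exposed to 2.5 µM compound (final 0.05% DMSO) or vehicle for 24 h, then assessed for markers of cell death.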

SH-SY5Y [5] = assay: Antioxidant activity in human SH-SY5Y cells assessed as decrease of tert-butyl hydroperoxide-induced ROS production at 20 uM after 24 hrs using DCFH-DA by fluorescence assay; assay type: functional, cell-based
How it was run: (§2)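 SH-SY5Y grown in DMEM with 10% supplement at 37 °C, 5% CO2, seeded 3 × 10^4 cells/well. After 24 h, compounds were added (2.5 µM; reference antioxidants at 20 µM). Cells were loaded with 5 µM DCFH-DA in PBS for 30 min at 37 °C, washed, then exposed to 0.1 mM t-BuOOH for 30 min. Fluorescence read at ex 485/em 535 nm, expressed as % of untreated control.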

[6] = Inhibition of copper-induced amyloid beta (1 to 42) aggregation in HEPES buffer at pH 6.6 after 45 mins by thioflavin T fluorescence assay
How it was run: (§3)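 Aβ1–42 (20 µM) co-incubated with 40 µM Cu2+ or Fe2+ (HEPES pH 6.6) or Zn2+ (HEPES pH 7.4), with 150 µM NaCl, with or without 40 µM compound or clioquinol, at 37 °C for 45 min. Samples diluted into 50 mM glycine–NaOH pH 8.5 with 5 µM ThT; fluorescence read at ex 450/em 485 nm.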

[7] = Inhibition of iron-induced amyloid beta (1 to 42) aggregation in HEPES buffer at pH 6.6 after 45 mins by thioflavin T fluorescence assay; how it was run: as §3
SH-SY5Y [8] = assay: Antioxidant activity in human SH-SY5Y cells assessed as decrease of tert-butyl hydroperoxide-induced ROS production at 2.5 uM after 24 hrs using DCFH-DA by fluorescence assay; assay type: functional, cell-based; how it was run: as §2
[9] = Inhibition of zinc-induced amyloid beta (1 to 42) aggregation in HEPES buffer at pH 7.4 after 45 mins by thioflavin T fluorescence assay; how it was run: as §3
[10] = Metal chelating activity of the compound assessed as formation of iron complex at 20 uM by UV-vis spectrometry; assay type: functional
How it was run: (§4)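 UV spectra recorded for 20 µM compound alone or with 20 µM ZnSO4, CuSO4 or FeSO4.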

[11] = Inhibition of amyloid beta (1 to 42) fibril formation assessed as few short fibrils and many breakage points in fibrils at 20 to 40 uM after 32 hrs by transmission electron microscopic analysis
How it was run: (§5)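 Aβ1–42 (40 µM) aggregated with or without 20 µM compound and sampled at 0, 12 and 32 h. Samples applied to grids, washed with water, negatively stained for 1 min with 2% uranyl acetate, blotted and examined by transmission EM.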

[12] = Metal chelating activity of the compound assessed as formation of zinc complex at 20 uM by UV-vis spectrometry; assay type: functional; how it was run: as §4
[13] = Metal chelating activity of the compound assessed as formation of copper complex at 20 uM by molar ratio method; assay type: functional
How it was run: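 Molar ratio method: compound solutions titrated with increasing CuSO4 or FeSO4; spectra obtained by subtracting CuSO4 and compound at matching concentrations, monitoring the band at 493 nm.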

[14] = Metal chelating activity of the compound assessed as formation of copper complex at 20 uM by UV-vis spectrometry; assay type: functional; how it was run: as §4
[15] = Inhibition of amyloid beta (1 to 42) aggregation assessed as decrease of beta-sheet structure formation at 10 uM after 32 hrs by CD spectroscopy assay
How it was run: (§6)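 Aβ1–42 (20 µM) incubated at 37 °C with or without 10 µM compound in 10 mM sodium phosphate pH 7.4. At 0, 6, 12 and 32 h, far-UV CD spectra recorded at 25 °C from 190 to 260 nm in a 1 mm quartz cell (bandwidth 0.5 nm, scan 10 nm/min).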

[16] = Inhibition of amyloid beta (1 to 42) aggregation assessed as stabilization of […] structure at 10 uM after 32 hrs by CD spectroscopy assay; how it was run: as §6
[17] = Inhibition of amyloid beta (1 to 42) fibril formation assessed as less thin and short fibrils at 20 to 40 uM after 12 hrs by transmission electron microscopic analysis; how it was run: as §5

Structure (SMILES) | inhibition [2] [%] | IC50 [3] [µM] | Ratio [1] | Activity (SH-SY5Y [4]) | further results
CC(=O)N[C@@H](CS)C(=O)O | – | – | – | – | Activity (SH-SY5Y [5]): inactive
Cc1c(C)c2c(c(C)c1O)CCC(C)(C(=O)O)O2 (configuration not stated) | – | – | – | – | Activity (SH-SY5Y [5]): Active
COc1cc(/C=C/C(=O)CC(=O)/C=C/c2ccc(O)c(OC)c2)ccc1O [CURCUMIN] | 71.3 | 12.1 | 2.5 | – | Activity (SH-SY5Y [5]): Active
CN1CCN(c2ccc(/C=C3\CN(C)C/C(=C\c4ccc(N5CCN(C)CC5)cc4)C3=O)cc2)CC1 | 65.1 | 17.6 | 4.7 | Non-toxic | –
Oc1c(I)cc(Cl)c2cccnc12 | – | – | – | – | inhibition [6]: Active; inhibition [7]: Active
CN1CCN(c2ccc(/C=C3\CCC/C(=C\c4ccc(N5CCN(C)CC5)cc4)C3=O)cc2)CC1 | 73.1 | 6 | 2.6 | Non-toxic | Activity (SH-SY5Y [8]): Active
O=C1/C(=C/c2ccc(N3CCCCC3)cc2)CNC/C1=C\c1ccc(N2CCCCC2)cc1 | 64.5 | 17.2 | 2.4 | Non-toxic | –
CN1CCN(c2ccc(/C=C3\CC/C(=C\c4ccc(N5CCN(C)CC5)cc4)C3=O)cc2)CC1 | 67.2 | 12.6 | 1.7 | Non-toxic | Activity (SH-SY5Y [8]): Active
CN1CCN(c2ccc(/C=C3\CNC/C(=C\c4ccc(N5CCN(C)CC5)cc4)C3=O)cc2)CC1 | 90.2 | 2.5 | 5.8 | Non-toxic | inhibition [9]: Active; inhibition [6]: Active; Activity [10]: Active; Activity (SH-SY5Y [8]): Active; inhibition [11]: Active; Activity [12]: inactive; Activity [13]: Active; Activity [14]: Active; inhibition [7]: Active; inhibition [15]: Active; inhibition [16]: Active; inhibition [17]: Active

Second part, led by results:

inhibition [2] [%] | IC50 [3] [µM] | Structure (SMILES) | Ratio [1] | Activity (SH-SY5Y [4]) | further results
24 | > 50 | CN1CCN(c2ccc(/C=C/c3cccc(/C=C/c4ccc(N5CCN(C)CC5)cc4)n3)cc2)CC1 | 1.1 | Non-toxic | –
42.1 | > 50 | CN1CCN(c2ccc(/C=C/c3cccc(/C=C/c4ccc(N5CCN(C)CC5)cc4)c3)cc2)CC1 | 1.2 | Non-toxic | –
52.8 | 37.8 | CN1CCN(c2ccc(/C=C/C(=O)c3cccc(C(=O)/C=C/c4ccc(N5CCN(C)CC5)cc4)c3)cc2)CC1 | 1.3 | Non-toxic | –
35.8 | > 50 | CN1CCN(c2ccc(/C=C/C(=O)c3ccc(C(=O)/C=C/c4ccc(N5CCN(C)CC5)cc4)cc3)cc2)CC1 | 1.1 | Non-toxic | –
68.6 | 21.5 | CN1CCN(c2ccc(/C=C/C(=O)/C=C/c3ccc(N4CCN(C)CC4)cc3)cc2)CC1 | 3.2 | Non-toxic | Activity (SH-SY5Y [8]): Active
77.8 | 9.2 | CN1CCN(c2ccc(/C=C/C(=O)CC(=O)/C=C/c3ccc(N4CCN(C)CC4)cc3)cc2)CC1 | 1.9 | Non-toxic | –
